Screening data deposited in PubChem by The Scripps Research Institute Molecular Screening Center.
Hits are enriched below; roughly 1.9% of the tested compounds scored in any of these assays.
NPY-Y1 PAM-ag = NPY-Y1 receptor potentiators or agonists, primary screen, cell-based | NPY-Y1 expressing cells, potentiator/agonist activation | Neuropeptide Y receptor type 1 (Homo sapiens), P25929 | 220,000 tested, 0.37% active | activation, % at 3.6 µM; in the data active = activation above about 33%, passing the limit was not always enough;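 note: cells stimulated with NPY at EC10 then isoproterenol at EC100; 0% = low agonist plus stimulus and 100% = saturating agonist plus stimulus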
NPY-Y2 PAM-ag = NPY-Y2 potentiators or agonists, primary screen, cell-based; 220,000 tested, 0.45% active; activation, % at 3.6 µM; Neuropeptide Y receptor type 2 (Homo sapiens), P49146; AID 1359, 2008; cells expressing NPY-Y2, potentiator/agonist read-out; in the data active = activation above about 27%;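 note: cells stimulated with NPY near EC25 plus isoproterenol at EC100; 0% = vehicle plus submaximal agonist and 100% = vehicle plus saturating agonist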
Target sequence (P49146 whole entry, looked up): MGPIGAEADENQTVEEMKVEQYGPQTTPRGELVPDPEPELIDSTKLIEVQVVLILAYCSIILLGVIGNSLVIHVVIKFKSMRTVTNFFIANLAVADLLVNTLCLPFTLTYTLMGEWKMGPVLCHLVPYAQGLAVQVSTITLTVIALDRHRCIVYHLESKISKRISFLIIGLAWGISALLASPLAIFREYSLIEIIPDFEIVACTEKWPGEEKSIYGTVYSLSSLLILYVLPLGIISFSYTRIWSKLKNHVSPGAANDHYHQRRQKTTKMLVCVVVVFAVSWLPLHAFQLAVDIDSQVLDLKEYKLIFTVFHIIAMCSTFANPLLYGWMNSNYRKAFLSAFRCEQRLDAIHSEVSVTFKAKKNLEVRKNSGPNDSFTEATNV
NPY Y1 blocker = NPY-Y1 receptor antagonists, primary screen, cell-based. HEK293-CNG Y1 cells, membrane potential fluorescence; NPY at EC95, then isoproterenol. inhibition, % at 3.6 µM. 200,000 tested, 1% active;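 active = inhibition above the campaign mean inhibition of all tested compounds plus 3 SD, cut at about 20% in these data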;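 note: 0% = DMSO wells given NPY plus isoproterenol and 100% = isoproterenol alone without NPY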
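Material: HEK293 Y1/CNG channel cell line | Also added: NPY (25 nM), isoproterenol (1 µM), Ro 20-1724 (25 µM) | Compound: One concentration, 3.6 µM, in 0.4% DMSO | Schedule: 3 h dye uptake, 1 h room-temperature compound, 45 min post-isoproterenol | Signal: Membrane-potential fluorescent dye readout | Read-out: % inhibition of NPY effect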
NPY-Y2 antag = NPY-Y2 receptor antagonists, primary screen, cell-based; 140,000 tested, 0.99% active; AID 793, 2007; Neuropeptide Y receptor type 2 (Homo sapiens), P49146; inhibition, % at 2.7 µM; NPY-Y2 expressing cells, antagonist mode;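 note: 0% = vehicle with agonist challenge and 100% = reference antagonist with challenge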
NPY-Y1 ant conf = NPY-Y1 receptor antagonists, retest of hits, confirmation, HEK293-CNG cells, membrane potential fluorescence, triplicate | inhibition, % at 3.6 µM | AID 1254, 2008 | shares compounds with NPY Y1 blocker | 1,200 tested, 21% active | cAMP; NPY challenge against isoproterenol-raised cAMP; in the data active = inhibition above about 20%;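 note: 0% = vehicle with agonist plus stimulus and 100% = stimulus alone without agonist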
NPY-Y2 antag ct = NPY-Y2 receptor antagonists, selectivity check, confirmation, counter-screen for NPY-Y1 antagonist project, HEK293-CNG cells, membrane potential fluorescence, triplicate; shares compounds with NPY Y1 blocker; antagonism; cells given NPY, then isoproterenol; inhibition, % at 3.6 µM; 1,200 tested, 28% active; AID 1255, 2008;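 note: 0% = DMSO with agonist challenge and 100% = reference antagonist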
Numbers without * were called inactive; / = not tested or not shown. Cut-off read from the data, not from the text of the source, unless noted: active = inhibition above about 17%; inactive = the rest.

SMILES	NPY-Y1 PAM-ag	NPY-Y2 PAM-ag	NPY Y1 blocker	NPY-Y2 antag	NPY-Y1 ant conf	NPY-Y2 antag ct
COc1cccc(Cn2c(-c3nonc3N)nc3ccccc32)c1	-42.6	-16.4	26.3*	12.3	10.7	14.2
Cc1ccc2cc(C)c3nnc(SCc4ccc(C(=O)O)cc4)n3c2c1C	15.8	-4.2	/	/	/	/
COc1ccc(CN2CCC(CO)(CCOc3ccccc3)CC2)c(OC)c1C	-15.3	-22.0	24.3*	/	11.2	17.1
CCc1ccccc1NC(=O)/C(=C/c1ccco1)c1ccccc1	5.6	0.1	22.0*	2.3	3.1	3.0
Cc1ccc(CN2C3=NCCN3c3ccccc32)cc1	-21.1	-13.3	17.4	/	/	/
CCC(=O)NS(=O)(=O)c1cccnc1Nc1ccccc1Cl	-27.5	-16.5	23.9*	12.2	21.7*	19.3*
COc1nc(OC)nc(N2CCC(C(=O)Nc3cccc4ccccc34)CC2)n1	-35.0	-9.5	35.0*	10.6	12.6	13.8
Cc1cc(N2CCC(C)CC2)nc(-c2ccccc2O)n1	-0.6	-20.4	/	/	/	/
Cc1ccc2cc(CN(CCN(C)C)C(=S)Nc3ccccc3)c(=O)[nH]c2c1C	-14.0	3.7	10.8	/	/	/
C/C(=N\Nc1ccc([N+](=O)[O-])cc1)c1ccc(N)cc1	7.9	-11.5	0.4	-3.2	/	/
CCOc1ccc(NC(=O)C2C3CCC4C(CCC32)C4(Cl)Cl)cc1 (stereo not given)	-0.1	7.6	6.6	/	/	/
Cc1c(/C=N/NC(=O)CNc2ccccc2)c2ccccn2c1C(=O)c1ccccc1	-24.1	10.6	0.5	0.6	/	/
CCOc1ccccc1-c1nc(C(N)=O)c2[nH]c(=O)n(-c3cccc(C)c3)c2n1	3.5	-5.0	23.8*	16.6	13.1	5.8
CCN(CC)c1ncc(C#N)c(N)n1	4.9	0.3	/	/	/	/
COc1ccc(C(CC(=O)O)NC(=O)c2sc3ccccc3c2Cl)cc1 (stereo not given)	-71.6	-16.4	21.7*	11.4	12.5	12.3
C/C=C(/C)C(=O)O[C@@H]1c2c(ccc3ccc(=O)oc23)OC(C)(C)[C@@H]1OC(=O)/C(C)=C\C	-24.7	-4.3	30.7*	15.9	16.9	7.6
Cc1noc(C)c1CSc1ccccc1C(=O)Nc1nccs1	0.9	-9.8	1.8	5.0	/	/
N#Cc1c(N(CCO)CCO)nc(N)c2c(N)nc3c(c12)CC(=O)N3Cc1cccs1	-6.3	2.5	/	/	/	/
CCOc1ccccc1CN1CCC(CO)(CCOc2ccccc2)CC1	-49.4	-32.2	31.4*	/	14.3	16.7
COc1ccc(CN(CC2CCCO2)C(=O)c2cc3ccccc3oc2=O)cc1 (stereo not given)	3.3	5.2	36.9*	/	0.1	0.7
c1ccc(-c2cc3c(-n4cccc4)ncnc3o2)cc1	-8.7	-23.2	21.2*	10.1	4.0	7.5
COc1cccc(-n2c([S-])c(C(=O)Nc3ccc(C(F)(F)F)cc3)[n+]3ccccc23)c1	1.5	2.4	5.4	/	/	/
COc1ccc(OC)c(Nc2cc(-c3ccccc3)nc(N)n2)c1	-32.5	-7.2	42.2*	7.0	2.2	13.2
O=C(N/N=C/c1ccc[nH]1)c1ccc(Cl)cc1	3.1	5.9	2.5	2.5	/	/
O=C(/C=C/c1cccc(Br)c1)NCc1ccncc1	-4.9	-10.9	2.1	/	/	/
Cc1onc(-c2c(Cl)cccc2Cl)c1C(N)=O	6.2	3.3	-5.0	5.1	/	/
CCOC(=O)c1ccc(NC(=O)CCC(CC)C(=O)O)cc1 (stereo not given)	3.0	15.0	0.3	1.5	/	/
CCc1ncc(C(=O)c2ccc(OC)cc2)n1C	-14.3	-0.5	28.6*	-1.8	-0.3	0.1
Cc1ccccc1OCc1n(CC(=O)OC2CC(C)CCC2C(C)C)c2ccccc2[n+]1C (stereo not given)	-35.1	-16.6	29.2*	/	35.6*	41.7*
O=C(CSc1ccc2c(c1)OCCO2)NCCc1ccc(Cl)cc1Cl	-43.8	-21.0	20.3*	12.0	8.4	7.4
